{"data": "Results gathered from unrelated publications", "CDK7 with cyclin H": "Cyclin-dependent kinase 7, with cyclin H (CDK7, Homo sapiens, UniProt P50613)", "CDK7": "Cyclin-dependent kinase 7 (CDK7, Homo sapiens, UniProt P50613)", "note": "Each line is one published result; the experiments were not run side by side."}
{"SMILES": "O=c1cc(-c2ccccc2)oc2ccccc12", "target": "CDK7 with cyclin H", "effect on": "enzyme activity", "mode": "inhibitor", "technique": "ADP detection", "tested at": "10 µM", "measurement": "inhibition", "result": "41.7%"}
{"SMILES": "CN1CCN(c2cnc3c(C4CCN(C(=O)c5ccc(OC(F)(F)F)cc5N)CC4)ncnc3c2)CC1", "target": "CDK7", "effect on": "cell-free assay", "technique": "competition with immobilised ligand", "tested at": "1 µM", "measurement": "remaining binding", "result": "89%"}
{"SMILES": "Cc1ccc(NC(=O)c2ccc(C)c(C(F)(F)F)c2)cc1C#Cc1nn(C2CCC(O)CC2)c2ncnc(N)c12 (centres unmarked)", "target": "CDK7", "effect on": "cell-free assay", "tested at": "10 µM", "measurement": "remaining signal", "result": "103%"}
{"SMILES": "O=c1cc(-c2ccccc2)oc2cc(O)cc(O)c12", "target": "CDK7 with cyclin H", "effect on": "enzyme activity", "mode": "inhibitor", "technique": "ADP detection", "tested at": "10 µM", "measurement": "inhibition", "result": "58.8%"}
{"SMILES": "C[C@H](c1ccnc(Nc2nc3ccc(-c4cc(N(C)C)ncn4)cc3[nH]2)c1)N1CCN(C(=O)CC(F)(F)F)CC1", "target": "CDK7", "effect on": "cell-free assay", "technique": "competition with immobilised ligand", "tested at": "0.1 µM", "measurement": "remaining binding", "result": "93%"}
{"SMILES": "Cc1ccc(Nc2nccc(N(C)c3ccc4c(C)n(C)nc4c3)n2)cc1S(N)(=O)=O", "target": "CDK7 with cyclin H", "effect on": "enzyme activity", "mode": "inhibitor", "tested at": "0.3 µM", "measurement": "inhibition", "result": "8%"}
{"SMILES": "CNC(=O)c1ccc(Nc2ncc(C(F)(F)F)c(NCc3nccnc3N(C)S(C)(=O)=O)n2)cc1", "target": "CDK7", "effect on": "cell-free assay", "technique": "competition with immobilised ligand", "tested at": "0.1 µM", "measurement": "remaining binding", "result": "59%"}
{"SMILES": "COc1cc2ncnc(Nc3ccc(F)c(Cl)c3)c2cc1OCCCN1CCOCC1", "target": "CDK7 with cyclin H", "effect on": "cell-free assay", "tested at": "0.5 µM", "measurement": "remaining signal", "result": "105%"}
{"SMILES": "CC(C)(C)c1nc(-c2cccc(NS(=O)(=O)c3c(F)cccc3F)c2F)c(-c2ccnc(N)n2)s1", "target": "CDK7 with cyclin H", "effect on": "enzyme activity", "mode": "inhibitor", "technique": "radiometric", "tested at": "1 µM", "measurement": "remaining activity", "result": "109%"}
{"SMILES": "CS(=O)(=O)N1CCCC(NC(=O)[C@H](CCC2CCCCC2)NC(=O)c2ccc(CNc3ncnc4c3nnn4-c3ccccc3)cc2)C1 (some centres unmarked)", "target": "CDK7", "effect on": "cell-free assay", "technique": "competition with immobilised ligand", "tested at": "0.1 µM", "measurement": "remaining binding", "result": "100%"}
{"SMILES": "C=C1CC[C@@H]2[C@](C)(CO)[C@H](O)CC[C@@]2(C)[C@@H]1CCC1=CCOC1=O", "target": "CDK7 with cyclin H", "effect on": "enzyme activity", "mode": "inhibitor", "technique": "ADP detection", "tested at": "10 µM", "measurement": "inhibition", "result": "22.8%"}
{"SMILES": "Nc1ncnc2occ(-c3ccc(NC(=O)Nc4cc(C(F)(F)F)ccc4F)cc3)c12", "target": "CDK7", "effect on": "cell-free assay", "mode": "inhibitor", "tested at": "20 µM", "measurement": "remaining signal", "result": "0.9%"}
{"SMILES": "COc1cc(-c2cc(-c3ccc(N4CCNCC4)cc3)cnc2C)cc(OC)c1OC", "target": "CDK7", "effect on": "enzyme activity", "mode": "inhibitor", "tested at": "0.1 µM", "measurement": "inhibition", "result": "0%"}
{"SMILES": "O=C1C[C@@H](c2ccc(O)c(O[C@@H]3O[C@H](CO)[C@@H](O)[C@H](O)[C@H]3O)c2)Oc2cc(O[C@@H]3O[C@H](CO)[C@@H](O)[C@H](O)[C@H]3O)ccc21", "target": "CDK7 with cyclin H", "effect on": "enzyme activity", "mode": "inhibitor", "technique": "ADP detection", "tested at": "10 µM", "measurement": "inhibition", "result": "36.6%"}
{"SMILES": "CO[C@H]1CC[C@H](CNc2ccc(S(=O)(=O)NC(=O)c3ccc(N4CCN(CC5=C(c6ccc(Cl)cc6)CC(C)(C)CC5)CC4)cc3Oc3cnc4[nH]ccc4c3)cc2[N+](=O)[O-])CC1", "target": "CDK7", "effect on": "cell-free assay", "technique": "competition with immobilised ligand", "tested at": "1 µM", "measurement": "remaining binding", "result": "100%"}
{"SMILES": "COc1ccc(-c2coc3cc(O)cc(O)c3c2=O)cc1", "target": "CDK7 with cyclin H", "effect on": "enzyme activity", "mode": "inhibitor", "technique": "ADP detection", "tested at": "10 µM", "measurement": "inhibition", "result": "41.3%"}
{"SMILES": "Cc1sc(C(=O)NC2COC2)cc1-n1cc(NC(=O)Nc2c(F)cccc2Cl)cn1", "target": "CDK7 with cyclin H", "effect on": "enzyme activity", "mode": "inhibitor", "tested at": "10 µM", "measurement": "remaining activity", "result": "103%"}
